Experimental data taken from ChEMBL document CHEMBL4364274, “Synthesis and biological activity of glycyrrhetinic acid derivatives as antitumor agents” (Eur J Med Chem, 2019).
Calls of active or inactive are those of the source. No cut-off for these calls is given here.

Key:
HeLa = experiment: Antiproliferative activity against human HeLa cells incubated for 72 hrs by MTT assay; assay type: functional, cell-based
How it was run: (§1)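 Cells in exponential growth were plated at 3×10^3 cells/well and grown 24 h at 37 °C in 5% CO2. They were then exposed to a range of drug concentrations for 72 h. MTT (5 mg/mL solution) was added for 4 h, the medium was discarded, and formazan was dissolved in DMSO before reading A490. Drug-free wells served as blanks. % inhibition was calculated as 1 − (sample−blank)/(control−blank), and IC50 was taken as the concentration giving 50% inhibition.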

HepG2 [1] = experiment: Antiproliferative activity against human HepG2 cells incubated for 72 hrs by MTT assay; assay type: functional, cell-based; conditions: HepG2, 72 h; how it was run: as §1
A549 [2] = experiment: Induction of apoptosis in human A549 cells assessed as early apoptotic cells at 3 uM incubated for 72 hrs by annexin V-FITC and PI staining based flow cytometric analysis (reference value: 3.0%); assay type: functional
A549 [3] = experiment: Induction of apoptosis in human A549 cells assessed as live cell at 5 uM incubated for 72 hrs by annexin V-FITC and PI staining based flow cytometric analysis (reference value: 90%); assay type: functional
A549 [4] = experiment: Induction of cell cycle arrest in human A549 cells assessed as accumulation at G2 phase at 5 uM incubated for 72 hrs by PI staining based flow cytometric analysis (reference value: 18.65%); assay type: functional
A549 [5] = experiment: Induction of cell cycle arrest in human A549 cells assessed as accumulation at G2 phase at 3 uM incubated for 72 hrs by PI staining based flow cytometric analysis (reference value: 18.65%); assay type: functional
A549 [6] = experiment: Induction of apoptosis in human A549 cells assessed as live cell at 1 uM incubated for 72 hrs by annexin V-FITC and PI staining based flow cytometric analysis (reference value: 90%); assay type: functional
A549 [7] = experiment: Induction of cell cycle arrest in human A549 cells assessed as accumulation at G2 phase at 1 uM incubated for 72 hrs by PI staining based flow cytometric analysis (reference value: 18.65%); assay type: functional
A549 [8] = experiment: Induction of cell cycle arrest in human A549 cells assessed as accumulation at S phase at 3 uM incubated for 72 hrs by PI staining based flow cytometric analysis (reference value: 31.41%); assay type: functional
A549 [9] = experiment: Induction of apoptosis in human A549 cells assessed as late apoptotic cells at 1 uM incubated for 72 hrs by annexin V-FITC and PI staining based flow cytometric analysis (reference value: 6.5%); assay type: functional
A549 [10] = experiment: Induction of morphological changes in human A549 cells assessed as condensation of chromatin at 1 to 5 uM incubated for 72 hrs by DAPI staining by inverted phase-contrast microscopic method; assay type: functional, cell-based
How it was run: (§2)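 Exponentially growing A549 cells were plated at 2.4×10^4 cells/well, grown 24 h at 37 °C in 5% CO2, then exposed to 1, 3 or 5 μM for 72 h beside untreated controls. Cells were washed twice in PBS, fixed in 4% paraformaldehyde for 10 min, and stained with DAPI (10 µg/mL) for 1 min in the dark. Nuclei were examined by inverted microscope at 200×.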

A549 [11] = experiment: Induction of cell cycle arrest in human A549 cells assessed as accumulation at G1 phase at 5 uM incubated for 72 hrs by PI staining based flow cytometric analysis (reference value: 49.94%); assay type: functional
A549 [12] = experiment: Induction of cell cycle arrest in human A549 cells assessed as accumulation at S phase at 1 uM incubated for 72 hrs by PI staining based flow cytometric analysis (reference value: 31.41%); assay type: functional
A549 [13] = experiment: Induction of morphological changes in human A549 cells assessed as formation of nuclear fragmentation at 1 to 5 uM incubated for 72 hrs by DAPI staining by inverted phase-contrast microscopic method; assay type: functional, cell-based; how it was run: as §2
A549 [14] = experiment: Ratio of IC50 for GA to IC50 for test compound for human A549 cells; assay type: functional
A549 [15] = experiment: Induction of morphological changes in human A549 cells assessed as appearance of apoptotic body formation at 1 to 5 uM incubated for 72 hrs by DAPI staining by inverted phase-contrast microscopic method; assay type: functional, cell-based; how it was run: as §2
A549 [16] = experiment: Induction of apoptosis in human A549 cells assessed as late apoptotic cells at 3 uM incubated for 72 hrs by annexin V-FITC and PI staining based flow cytometric analysis (reference value: 6.5%); assay type: functional
A549 [17] = experiment: Induction of apoptosis in human A549 cells assessed as necrotic cells at 3 uM incubated for 72 hrs by annexin V-FITC and PI staining based flow cytometric analysis (reference value: 0.5%); assay type: functional
A549 [18] = experiment: Induction of apoptosis in human A549 cells assessed as necrotic cells at 5 uM incubated for 72 hrs by annexin V-FITC and PI staining based flow cytometric analysis (reference value: 0.5%); assay type: functional
A549 [19] = experiment: Induction of cell cycle arrest in human A549 cells assessed as accumulation at G1 phase at 1 uM incubated for 72 hrs by PI staining based flow cytometric analysis (reference value: 49.94%); assay type: functional
A549 [20] = experiment: Induction of apoptosis in human A549 cells assessed as necrotic cells at 1 uM incubated for 72 hrs by annexin V-FITC and PI staining based flow cytometric analysis (reference value: 0.5%); assay type: functional
A549 [21] = experiment: Induction of cell cycle arrest in human A549 cells assessed as accumulation at G1 phase at 3 uM incubated for 72 hrs by PI staining based flow cytometric analysis (reference value: 49.94%); assay type: functional
A549 [22] = experiment: Antiproliferative activity against human A549 cells incubated for 72 hrs by MTT assay; assay type: functional, cell-based; conditions: A549, 72 h; how it was run: as §1
MCF7 = experiment: Antiproliferative activity against human MCF7 cells incubated for 72 hrs by MTT assay; assay type: functional, cell-based; conditions: MCF7, 72 h; how it was run: as §1
A549 [23] = experiment: Induction of apoptosis in human A549 cells assessed as late apoptotic cells at 5 uM incubated for 72 hrs by annexin V-FITC and PI staining based flow cytometric analysis (reference value: 6.5%); assay type: functional
A549 [24] = experiment: Induction of apoptosis in human A549 cells assessed as early apoptotic cells at 5 uM incubated for 72 hrs by annexin V-FITC and PI staining based flow cytometric analysis (reference value: 3.0%); assay type: functional
MDCK = experiment: Cytotoxicity against MDCK cells incubated for 72 hrs by MTT assay; assay type: cell-based; conditions: Canis lupus familiaris; how it was run: as §1
A549 [25] = experiment: Induction of apoptosis in human A549 cells assessed as early apoptotic cells at 1 uM incubated for 72 hrs by annexin V-FITC and PI staining based flow cytometric analysis (reference value: 3.0%); assay type: functional
A549 [26] = experiment: Induction of apoptosis in human A549 cells assessed as live cell at 3 uM incubated for 72 hrs by annexin V-FITC and PI staining based flow cytometric analysis (reference value: 90%); assay type: functional
A549 [27] = experiment: Induction of cell cycle arrest in human A549 cells assessed as accumulation at S phase at 5 uM incubated for 72 hrs by PI staining based flow cytometric analysis (reference value: 31.41%); assay type: functional
HepG2 [28] = experiment: Ratio of IC50 for GA to IC50 for test compound for human HepG2 cells; assay type: functional

C[C@H](N)C(=O)N[C@H]1CC[C@]2(C)[C@H]3C(=O)C=C4[C@@H]5C[C@@](C)(C(=O)OCc6ccccc6)CC[C@]5(C)CC[C@@]4(C)[C@]3(C)CC[C@H]2C1(C)C
IC50 (HeLa): 2.39 µM
IC50 (HepG2 [1]): 2.44 µM
Activity (A549 [2]): 26.5%
Activity (A549 [3]): 54%
Activity (A549 [4]): 0%
Activity (A549 [5]): 9.96%
Activity (A549 [6]): 85%
Activity (A549 [7]): 15.86%
Activity (A549 [8]): 33.59%
Activity (A549 [9]): 8.6%
Activity (A549 [10]): Active
Activity (A549 [11]): 46.79%
Activity (A549 [12]): 31.05%
Activity (A549 [13]): Active
Ratio IC50 (A549 [14]): 18
Activity (A549 [15]): Active
Activity (A549 [16]): 7.5%
Activity (A549 [17]): 0.3%
Activity (A549 [18]): 0%
Activity (A549 [19]): 53.09%
Activity (A549 [20]): 0.4%
Activity (A549 [21]): 56.45%
IC50 (A549 [22]): 2.11 µM
IC50 (MCF7): 2.14 µM
Activity (A549 [23]): 1.1%
Activity (A549 [24]): 44.8%
IC50 (MDCK): 4.65 µM
Activity (A549 [25]): 5.9%
Activity (A549 [26]): 65.7%
Activity (A549 [27]): 53.21%

CC(C)(C)OC(=O)NCC(=O)N[C@H]1CC[C@]2(C)[C@H]3C(=O)C=C4[C@@H]5C[C@@](C)(C(=O)OCc6ccccc6)CC[C@]5(C)CC[C@@]4(C)[C@]3(C)CC[C@H]2C1(C)C
IC50 (HeLa): > 40 µM
IC50 (HepG2 [1]): > 40 µM
IC50 (A549 [22]): > 40 µM
IC50 (MCF7): > 40 µM
IC50 (MDCK): > 40 µM

CC1(C)[C@@H](NC(=O)[C@@H]2CCCN2)CC[C@]2(C)[C@H]3C(=O)C=C4[C@@H]5C[C@@](C)(C(=O)OCc6ccccc6)CC[C@]5(C)CC[C@@]4(C)[C@]3(C)CC[C@@H]12
IC50 (HeLa): 2.21 µM
IC50 (HepG2 [1]): 2.14 µM
Ratio IC50 (HepG2 [28]): 16
IC50 (A549 [22]): 3.26 µM
IC50 (MCF7): 7.62 µM
IC50 (MDCK): 2.53 µM

CSCC[C@H](N)C(=O)N[C@H]1CC[C@]2(C)[C@H]3C(=O)C=C4[C@@H]5C[C@@](C)(C(=O)OCc6ccccc6)CC[C@]5(C)CC[C@@]4(C)[C@]3(C)CC[C@H]2C1(C)C
IC50 (HeLa): 3.1 µM
IC50 (HepG2 [1]): 4.09 µM
IC50 (A549 [22]): 6.97 µM
IC50 (MCF7): 7 µM
IC50 (MDCK): 6.25 µM

CN(CC(=O)O[C@H]1CC[C@]2(C)[C@H]3C(=O)C=C4[C@@H]5C[C@@](C)(C(=O)OCc6ccccc6)CC[C@]5(C)CC[C@@]4(C)[C@]3(C)CC[C@H]2C1(C)C)C(=O)OC(C)(C)C
IC50 (HeLa): > 40 µM
IC50 (HepG2 [1]): > 40 µM
IC50 (A549 [22]): > 40 µM
IC50 (MCF7): > 40 µM
IC50 (MDCK): > 40 µM
